Compound activity: PubChem, several laboratories
In the library only some 2.7% were active in any assay of this set; here they are far more common.
PREPL inhibitor – inhibits the human prolyl oligopeptidase-like enzyme; Q4J6C6; recombinant PREPL, fluorescence polarization activity-based probe; actives 0.68% (n = 320,000); inhibition, % at 5.96 µM; AID 2751; in the data active = inhibition above about 43%;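 also: 0% = enzyme with DMSO and 100% = wells lacking enzyme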
MC4R antag cAMP – human MC4R antagonism in cAMP assay; P32245; MC4R-expressing cells, MTII-stimulated cAMP, LANCE TR-FRET; inhibition, % at 6.5 µM; actives 0.48% (n = 360,000);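 active = inhibition above its plate's cutoff, the mean of tested wells on that plate plus 3 SD, cut at about 29% in these data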;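 also: 0% = Melanotan II alone and 100% = Melanotan II plus saturating MCL0020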
Target sequence (P32245 whole entry, looked up): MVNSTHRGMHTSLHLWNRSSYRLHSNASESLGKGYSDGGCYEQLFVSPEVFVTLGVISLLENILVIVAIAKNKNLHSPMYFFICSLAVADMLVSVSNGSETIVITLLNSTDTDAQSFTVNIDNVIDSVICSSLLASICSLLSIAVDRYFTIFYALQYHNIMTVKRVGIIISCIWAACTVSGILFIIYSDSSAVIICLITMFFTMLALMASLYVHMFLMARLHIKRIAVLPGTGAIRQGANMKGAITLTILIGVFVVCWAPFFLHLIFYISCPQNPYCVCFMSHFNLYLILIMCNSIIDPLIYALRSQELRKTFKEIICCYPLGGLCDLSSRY
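System: U2OS cells stably expressing human melanocortin 4 receptor (MC4R). Reagent: Melanotan II challenge after compound preincubation. Doses: 6.5 µM. Times: 30-min compound, 1-h challenge, 1-h detection, room temperature. Measured by: TR-FRET with Eu-cAMP and labeled anti-cAMP, 671 nm. Replicates: singlicate.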
NTR1 agonist – agonists of human neurotensin receptor NTR1. AID 493036. activation, % at 20 µM. P30989. actives 0.17% (n = 330,000). NTR1-U2OS beta-arrestin-GFP spot imaging, agonist mode;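 active = activation at or above 40% of the spot to cytoplasm intensity ratio, with at least 20 cells analyzed; inconclusive = wells under 20 cells, flagged as cytotoxic or low count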;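 also: 0% = DMSO without peptide and 100% = 100 nM NTR1 peptide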
Target sequence (P30989 whole entry, looked up): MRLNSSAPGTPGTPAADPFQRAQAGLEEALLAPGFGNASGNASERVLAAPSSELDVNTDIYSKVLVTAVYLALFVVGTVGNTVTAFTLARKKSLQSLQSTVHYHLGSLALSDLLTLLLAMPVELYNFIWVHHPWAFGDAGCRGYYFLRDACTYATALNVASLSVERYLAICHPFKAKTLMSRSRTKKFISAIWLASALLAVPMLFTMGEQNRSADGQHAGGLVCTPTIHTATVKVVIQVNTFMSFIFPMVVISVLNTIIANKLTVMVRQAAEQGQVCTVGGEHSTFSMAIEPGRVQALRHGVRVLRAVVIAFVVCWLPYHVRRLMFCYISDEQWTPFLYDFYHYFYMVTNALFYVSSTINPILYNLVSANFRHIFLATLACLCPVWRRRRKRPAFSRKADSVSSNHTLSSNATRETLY
m5-HT2A agonist – activates the mouse 5-HT2A serotonin receptor; P35363; CHO-K1 mHTR2A beta-arrestin complementation, luminescence; percent of 30 µM serotonin response; activation, % at 7.6 µM; actives 0.66% (n = 360,000); AID 624169;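 active = activation above a run cutoff, the mean activation of all tested compounds plus 3 SD, cut at about 14% in these data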;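 also: 0% = plate median of compound wells and 100% = 30 µM serotonin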
Lipid droplet – hepatic lipid droplet formation modulation. AML12 mouse hepatocytes, oleate lipid droplets, BODIPY imaging. inhibition, % at 6.5 µM. actives 0.4% (n = 240,000);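 active = lipid droplet intensity inhibited by at least 50%, with more than 500 cells counted; inconclusive = wells with under 300 cells, treated as cytotoxic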
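material = mouse AML12 hepatocyte cell line, fixed after treatment | also added = 100 µM oleic acid challenge | doses = compound at 6.5 µM only | schedule = overnight exposure | technique = Image-based BODIPY and DAPI two-channel analysis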
MC4R barr agon – human MC4R agonism via beta-arrestin. P32245. U2OS MC4R beta-arrestin complementation, luminescence; percent of melanotan II response, DMSO zero. activation, % at 8.9 µM. actives 0.98% (n = 360,000). AID 540308;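 active = activation above a per-plate cutoff, the mean activation of sample wells on that plate plus 3 SD, cut at about 8% in these data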
Lipid drop inh – hepatic lipid droplet formation inhibition, confirmed. shares compounds with Lipid droplet. AML12 mouse hepatocytes, BODIPY lipid droplet imaging; droplets induced with 100 µM oleic acid. inhibition, % at 5.2 µM. actives 65% (n = 870). AID 463183;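 active = inhibition of lipid droplet metric at least 50%, with more than 300 cells in each of four replicates; inconclusive = wells under 300 cells, flagged as toxic or low count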;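 also: plate controls were DMSO with oleic acid for no effect and 5 µM Triacsin-C for full effect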
AML12 cytotox – counter-screen for cytotoxicity in AML12 mouse hepatocytes; AID 463200; actives 3% (n = 870); DAPI nuclear morphology cytotoxicity imaging; active compounds read high; cells fed 100 µM oleate overnight; shares compounds with Lipid droplet; z-score at 5 µM; in the data active = z-score above about 6.3;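 also: compound exposure lasted overnight at 37 °C before fixation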
AML12 tox ATP – AML12 hepatocyte cytotoxicity, confirmed. 530 tested, under 10 active. AML12 mouse hepatocyte viability, ATP luminescence; cells loaded with 100 µM oleic acid. AID 463219. shares compounds with Lipid droplet. cytotoxicity, % at 50 µM;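 active = cytotoxicity above 50% in each of four replicates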;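 also: compound exposure lasted overnight at 37 °C before the ATP read; 0% = DMSO-treated cells and 100% = wells with no cells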
Starred values were filed as active, the others as inactive; ? = inconclusive; . = no result shown.

SMILES	PREPL inhibitor	MC4R antag cAMP	NTR1 agonist	m5-HT2A agonist	Lipid droplet	MC4R barr agon	Lipid drop inh	AML12 cytotox	AML12 tox ATP
CCCc1nc(SCC(=O)N2CCOCC2)c2c(C)c(C)sc2n1	12.1	-6.9	0.2	0.8	-14.3	0.8	.	.	.
CCO[C@@H]1OC(C(=O)O)=C[C@H](c2ccccc2)[C@H]1CCCO	2.4	3.5	0.2	2.5	.	0.8	.	.	.
O=C(Cc1coc2ccc3ccccc3c12)NC1CCCc2ccccc21 (configuration not stated)	-10.6	5.0	3.5	-0.1	51.9*	9.1*	91.4*	0.157	18.8
CC(C)c1ccccc1NC(=O)COC(=O)c1c2c(nc3ccccc13)CCN(Cc1ccccc1)C2	8.2	-36.6	4.3	2.5	53.9*	3.9	56.3	-0.00351	15.8
NS(=O)(=O)c1ccc(CCNCC(=O)NC2CC2)cc1	4.4	0.5	0.6	2.6	-8.6	-1.0	.	.	.
CC(C)c1cc(C(=O)N2CCCC(CCC(=O)NCc3ccccc3F)C2)n(C)n1 (configuration not stated)	8.9	10.4	0.6	-4.8	51.3*	-1.6	-13.6	0.478	.
NC(=O)C1(N2CCCCC2)CCN(C(=S)Nc2cc(F)cc(F)c2)CC1	-0.7	-2.1	-2.3	-0.3	-44.6	-1.4	.	.	.
COc1ccc(/C=C/C(=O)NCC2COc3ccccc3O2)c(OC)c1 (configuration not stated)	-8.7	-1.6	-0.9	0.2	65.4*	-2.4	83.5*	0.483	12.9
COc1ccc(CCNS(=O)(=O)c2ccc3c(c2)CC(C)N3C(=O)C2CC2)cc1OC (configuration not stated)	.	7.9	.	-2.9	.	-2.4	.	.	.
CN(C)S(=O)(=O)c1cccc(NC(=O)CC23CC4CC(CC(C4)C2)C3)c1	4.5	10.8	-0.8	-5.4	83.9*	-3.9	24.3	-0.171	.
Cc1ccc(-c2[nH]c3ccccc3c2SCCNC(=O)c2ccc(S(=O)(=O)N3CCOCC3)cc2)cc1	24.7	6.9	-1.8	0.0	54.0*	-0.7	91.1*	-0.724	1.0
COc1cc2c(cc1OC)CN(CC(=O)Nc1ccc(C)c(C)c1)CC2	19.5	-6.5	0.8	-10.7	55.8*	-0.7	-7.9	-0.199	.
COc1ccc2c(c1)c(CC(=O)Nc1ccccc1OC)c(C)n2C(=O)c1ccc(Cl)cc1	-8.7	10.2	0.4	-5.8	67.2*	-1.2	-74.9	7.89	.
O=C(C[C@@H]1C/C=C\C[C@@H](Cc2ccc(F)cc2)C(=O)OC[C@H]2CCCN2C1=O)NCCO	29.7	5.9	1.6	0.2	.	-1.5	.	.	.
COc1ccc(/C=C/C(=O)c2ccc(NC3=NCCCS3)cc2)cc1OC	-1.6	-13.3	1.4	-3.0	1.5	-3.5	.	.	.
C=CCn1c(=NC(=O)c2cc(-c3cccs3)nc3ccccc23)sc2cc(S(N)(=O)=O)ccc21	-14.6	0.6	9.5	3.9	-5.8	-3.9	.	.	.
Clc1ccc(Nc2nc(NCCN3CCOCC3)nc(N3CCOCC3)n2)cc1	10.2	5.4	-0.7	-4.9	65.8*	-1.3	75.2*	18.6*	.
CCn1cc(CCCC(=O)NCc2cccc(OC)c2)c2ccccc21	.	11.0	0.0	-4.7	79.9*	-1.7	87.5*	-0.143	7.2
O=CN1N=C(c2ccccc2)CC1c1ccc(Cl)cc1 (configuration not stated)	3.5	15.7	0.2	0.9	.	0.7	.	.	.
Cn1c(=O)[nH]c(=O)c2c1nc(N1CCOCC1)n2CCSc1nnnn1-c1ccccc1	6.2	26.1	2.6	-0.1	-8.3	-0.2	.	.	.
CCOc1ccc2nc(NC(=O)CS(=O)(=O)c3ccccc3)sc2c1	-1.0	0.8	-1.1	-0.1	-2.3	-0.3	.	.	.
Cc1cccc(Nc2nc(-c3ccncc3)cs2)c1	31.7	7.1	4.4	-5.9	?	0.7	.	.	.
CCOC(=O)c1sc2cc([N+](=O)[O-])cc(SCCO)c2c1N	10.1	0.0	-0.7	-2.8	51.6*	6.6	60.5*	-0.476	.
CCOC(=O)N1CCN(c2ncnc3c2[nH]c2ccc(F)cc23)CC1	18.4	12.2	2.6	7.1	.	-2.5	.	.	.
CCOc1cc2c(cc1OCC)C(c1ccccc1)N(c1ccccc1)C(=O)C2 (configuration not stated)	6.1	11.0	0.7	-2.8	89.4*	1.0	106.8*	-0.327	3.1
SMILES	PREPL inhibitor	MC4R antag cAMP	NTR1 agonist	m5-HT2A agonist	Lipid droplet	MC4R barr agon	Lipid drop inh	AML12 cytotox	AML12 tox ATP
Cc1ccsc1C(=O)N1CCC1(C)C(=O)NS(=O)(=O)c1cccc(F)c1 (configuration not stated)	.	7.7	.	0.7	.	-1.9	.	.	.
c1ccc(NCc2ccncc2)cc1	7.2	-5.2	1.8	1.6	55.3*	-0.9	4.3	0.774	.
CCOC(=O)C1(C)CCCCN1C(=O)c1cccnc1 (configuration not stated)	.	8.5	.	5.2	.	0.4	.	.	.
N#Cc1c(Cl)cccc1N1CCSCC1	.	.	.	-0.3	.	.	.	.	.
CCOC(=O)c1ccc(NC(=O)CSc2nc3c(c(=O)n2-c2ccccc2OC)SCC3)cc1	4.6	5.0	-1.9	14.1	87.0*	-0.1	105.3*	-0.496	2.4
CCN(CC)S(=O)(=O)c1ccc(N2C(=O)CC2(/C=C/c2ccccc2)C(=O)NC2CCCC2)cc1 (configuration not stated)	5.4	7.2	0.8	-2.0	62.8*	-0.6	74.0	0.43	.
CCn1cc(CCCC(=O)NCc2ccccc2OC)c2ccccc21	.	8.2	0.3	-5.1	87.8*	0.1	100.4*	-0.561	14.8
O=C(CC(=O)c1ccccc1)Nc1ccccc1C(F)(F)F	-6.6	2.4	-0.9	-1.4	.	-1.1	.	.	.
CSc1c(CC(=O)Nc2ccccc2C(F)(F)F)n(Cc2ccccc2)c2ccccc12	-3.2	11.1	3.2	-3.0	68.7*	-1.6	104.5*	0.466	.
CCCCCCNC(=O)c1cn(CC)c2cc(N3CCN(C)CC3)c(F)cc2c1=O	-4.0	18.0	4.6	-9.7	52.6*	4.2	27.3	0.62	.
Cc1cccc(NC2=C(NCCO)C(=O)c3ccccc3C2=O)c1	17.5	6.1	-0.8	-2.3	88.7*	-1.5	96.8*	0.311	21.6
COc1ccc(-n2c(=O)c3c4c(sc3n(CC(=O)Nc3cc(C)[nH]n3)c2=O)CCC4)c(OC)c1	7.1	10.7	1.5	1.3	51.2*	0.3	23.2	0.107	.
